Series [1] has as its system Human gammaherpesvirus 4. The experiment in a line: Inhibition of TPA/sodium butyrate-induced EBV lytic DNA replication in human P3HR1 cells incubated for 48 hrs post TPA/sodium butyrate induction by real-time PCR method. It counts as functional, cell-based. To be noted: for IC50: human gammaherpesvirus 4, P3HR-1, 48 h. Put shortly:
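P3HR-1 cells were induced with TPA (20 ng/mL) plus sodium butyrate (0.3 mM) and given varied compound concentrations 3 h later. Total cellular DNA was purified 48 h postinduction. EBV DNA content was taken as (induced − noninduced) over the same difference in untreated cells, and IC50 was derived from the dose-response curve.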
For orientation: In qPCR the cycle at which signal appears reflects the starting amount.

Series [2] can be described thus: Selectivity index, ratio of CC50 for human P3HR1 cells to IC50 for TPA/sodium butyrate-induced EBV lytic DNA replication. Put shortly: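 SI = CC50/IC50. CC50 came from Trypan blue viability counts 2 days after treatment. IC50 came from EBV DNA content 48 h after TPA/butyrate induction of P3HR-1 cells, with compound added at 3 h.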
Series [3] in a line: (§1) Cytotoxicity against human P3HR1 cells assessed as decrease in cell viability after 2 days by trypan blue staining-based light microscopic method. Also noted: species or system P3HR-1. The note with it: P3HR1 cells. A digest of the protocol: (§2)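 EBV-positive Burkitt's lymphoma P3HR-1 (clone 16) cells were grown in RPMI 1640 with 10% FBS, streptomycin and penicillin. They were exposed to the compounds, and viable cells were counted by Trypan blue exclusion under a light microscope 2 days post-treatment. Viability was expressed relative to untreated control cells, and CC50 was fitted from dose-response curves.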

In series [4] the test system is P3HR-1. Described as §1. The note with it: p3hr-1, 48 h. Put shortly: as §2
Series [5] deals with P3HR-1. As to the kind of experiment: Cytotoxicity against human P3HR1 cells assessed as decrease in cell viability at 10 uM after 2 days by trypan blue staining-based light microscopic method. The note with it: p3hr-1, 48 h. Put shortly: as §2

Active and inactive are the calls of the source. The calls are words filed in the database; no cut-off is given here.

As to `C=CC(C)(C)c1cc2cc3c(cc2oc1=O)O[C@@H](C(C)(C)OC(=O)NCCOC(C)=O)C3`, the inhibition result in series [1] is “Active”.
Consider `C=CC(C)(C)c1cc2cc3c(cc2oc1=O)O[C@@H](C(C)(C)OC(=O)OCCc1ccccn1)C3`, for which, in series [2], the “Ratio CC50/IC50” value came out at 7. Further, in series [1], the IC50 (in general, the concentration that inhibits the measured activity by half) was found to be 6.2 µM. The CC50 (in general, the concentration at which the toxic effect on the cells reaches its halfway point) at 48 h in series [3] was determined as 42.7 µM.
Take `C=CC(C)(C)c1cc2cc3c(cc2oc1=O)O[C@@H](C(C)(C)OC(=O)NCCN)C3`: in series [1], the inhibition entry is “Active”.
Take `C=CC(C)(C)c1cc2cc3c(cc2oc1=O)O[C@@H](C(C)(C)OC(=O)CNCC1CCCO1)C3` (stereo partly drawn): the inhibition entry in series [1] was “Active”.
In the case of `C=CC(C)(C)c1cc2cc3c(cc2oc1=O)O[C@@H](C(C)(C)OC(=O)OCCN1C(=O)c2ccccc2C1=O)C3`, the “Ratio CC50/IC50” value in series [2] was more than 120. This molecule gave a 50% inhibitory concentration (IC50) in series [1] of 0.83 µM. Besides, the half-maximal cytotoxic concentration (CC50) at 48 h in series [3] is more than 100 µM.
The molecule `C=CC(C)(C)c1cc2cc3c(cc2oc1=O)O[C@@H](C(C)(C)O)C3` gave an IC50 in series [1] of 69.9 µM. This lies in the double-digit micromolar range.
For `C=CC(C)(C)c1cc2cc3c(cc2oc1=O)O[C@@H](C(C)(C)OC(=O)OCCc1ccncc1)C3`, the “Ratio CC50/IC50” value in series [2] is given as 211. In series [1], this molecule had a half-maximal inhibitory concentration (IC50) of 0.32 µM. Moreover, the cytotoxic concentration (CC50) at 48 h in series [3] was found to be 67.6 µM.
On to `C=CC(C)(C)c1cc2cc3c(cc2oc1=O)O[C@@H](C(C)(C)OC(=O)CNCCCC)C3`, for which the “Ratio CC50/IC50” value in series [2] was less than 3. For the same molecule, in series [1], the inhibition result is “Active”. Also, in series [4], the Activity entry is “Toxic”.
As for `C=CC(C)(C)c1cc2cc3c(cc2oc1=O)O[C@@H](C(C)(C)OC(=O)CCl)C3`, the Activity result in series [5] was “Toxic”.
For `C=CC(C)(C)c1cc2cc3c(cc2oc1=O)O[C@@H](C(C)(C)OC(=O)NCCO)C3`, the inhibition result in series [1] is “Active”.
As for `C=CC(C)(C)c1cc2cc3c(cc2oc1=O)O[C@@H](C(C)(C)OC(=O)CNC)C3`, the “Ratio CC50/IC50” value in series [2] is reported as less than 3. Also, the inhibition result in series [1] was “Active”. For the same molecule, the Activity result in series [4] is listed as “Toxic”.
`C=CC(C)(C)c1cc2cc3c(cc2oc1=O)O[C@@H](C(C)(C)OC(=O)CNCC)C3`: the “Ratio CC50/IC50” value in series [2] is recorded as less than 3. In series [1], the inhibition result was “Active”. Moreover, in series [4], the Activity result is given as “Toxic”.
On to `C=CC(C)(C)c1cc2cc3c(cc2oc1=O)O[C@@H](C(C)(C)OC(=O)CNC1CCCC1)C3`, for which the Ratio CC50/IC50 in series [2] was more than 20. In series [1], the IC50 turned out to be 2 µM. The 50% cytotoxic concentration (CC50) at 48 h in series [3] was determined as 40.8 µM.
As to `C=CC(C)(C)c1cc2cc3c(cc2oc1=O)O[C@@H](C(C)(C)OC(=O)C=C(C)C)C3`, in series [2], the “Ratio CC50/IC50” value was more than 47. Further, in series [1], the IC50 came out at 2.1 µM. In addition, the CC50 at 48 h in series [3] is more than 100 µM.
Turning to `C=CC(C)(C)c1cc2cc3c(cc2oc1=O)O[C@@H](C(C)(C)OC(=O)CNCCc1ccc(F)cc1)C3`, the “Ratio CC50/IC50” value in series [2] amounted to 56. In series [1], this molecule displayed a half-inhibitory concentration (IC50) of 0.76 µM. In addition, the half-maximal cytotoxic concentration (CC50) at 48 h in series [3] was determined as 42.6 µM.
In the case of `C=CC(C)(C)c1cc2cc3c(cc2oc1=O)O[C@@H](C(C)(C)OC(=O)OCCc1ccccc1)C3`, the inhibition result in series [1] was “inactive”. In series [4], the Activity result is recorded as “Toxic”.
Take `C=CC(C)(C)c1cc2cc3c(cc2oc1=O)O[C@@H](C(C)(C)OC(C)=O)C3`: the “Ratio CC50/IC50” value in series [2] is reported as more than 10. This molecule registered an IC50 in series [1] of 13.8 µM. Further, in series [3], the CC50 at 48 h is more than 140 µM.
With `C=CC(C)(C)c1cc2cc3c(cc2oc1=O)O[C@@H](C(C)(C)OC(=O)OCc1ccccn1)C3`, the inhibition entry in series [1] is “Active”.
For the molecule `C=CC(C)(C)c1cc2cc3c(cc2oc1=O)O[C@@H](C(C)(C)OC(=O)OCCc1ccc(CC)cn1)C3`, in series [2], the “Ratio CC50/IC50” value amounted to 801. Further, half-maximal inhibition in series [1] (IC50) required 1.5 µM. Further, the half-maximal cytotoxic concentration (CC50) at 48 h in series [3] is 1200 µM.
Take `C=CC(C)(C)c1cc2cc3c(cc2oc1=O)O[C@@H](C(C)(C)OC(=O)NCCCCN)C3`: the inhibition result in series [1] was “Active”.
For `C=CC(C)(C)c1cc2cc3c(cc2oc1=O)O[C@@H](C(C)(C)OC(=O)NCCC#N)C3`, the inhibition result in series [1] was “Active”.
For the molecule `C=CC(C)(C)c1cc2cc3c(cc2oc1=O)OC(C(C)(C)OC(=O)OCCc1scnc1C)C3` (stereo not drawn), the inhibition entry in series [1] was “Active”.
Regarding `C=CC(C)(C)c1cc2cc3c(cc2oc1=O)O[C@@H](C(C)(C)OC(=O)c1ccccc1)C3`, in series [2], the “Ratio CC50/IC50” value was determined as 83. This molecule yielded an IC50 in series [1] of 4.5 µM. Also, the 50% cytotoxic concentration (CC50) at 48 h in series [3] worked out at 370 µM.
Consider `C=CC(C)(C)c1cc2cc3c(cc2oc1=O)O[C@@H](C(C)(C)OC(=O)CNCc1ccco1)C3`, for which the inhibition entry in series [1] is “Active”.
Consider `C=CC(C)(C)c1cc2cc3c(cc2oc1=O)O[C@@H](C(C)(C)OC(=O)NCCc1ccc(F)cc1)C3`, for which 1.4 µM corresponded to half-maximal inhibition in series [1] (IC50).
On to `C=CC(C)(C)c1cc2cc3c(cc2oc1=O)O[C@H](C(C)(C)OC(C)=O)C3`, for which the “Ratio CC50/IC50” value in series [2] is reported as more than 21. The molecule further displayed a half-inhibitory concentration (IC50) in series [1] of 7 µM. In series [3], the CC50 at 48 h was more than 150 µM.

Values taken from ChEMBL document CHEMBL4004812, “Semisynthesis of (-)-Rutamarin Derivatives and Their Inhibitory Activity on Epstein-Barr Virus Lytic Replication” (J Nat Prod, 2017).
